IC50 and GI50 data for 17 molecules are collected here from ChEMBL document CHEMBL1133720, “Structural studies on bioactive compounds. 32. Oxidation of tyrphostin protein tyrosine kinase inhibitors with hypervalent iodine reagents” (J Med Chem, 2000).

The structures appear in SMILES notation.

For experiment [1], the system named is T47D. The experiment can be described thus: Inhibition of T47D human breast tumor cell proliferation. In kind it is functional, cell-based. In a few lines:
(§1)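 Seven-day MTT assay at 250-300 cells/well in RPMI 1640 with 10% FCS. After a 24-h drug-free attachment at 37 °C/5% CO₂, drug was added at 1 nM-100 µM (final DMSO <0.25%). MTT was added at a final 400 µg/mL for 4 h, formazan was dissolved in DMSO-glycine (4:1) and absorbance read at 550 nm. IC50 is the mean of at least three experiments.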

The test system of experiment [2] is MCF7. The experiment can be described thus: Inhibition of TGF-alpha stimulated MCF-7 human breast tumor cell proliferation. Type of experiment: functional, cell-based. In a few lines:
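MCF-7 cells, 5 × 10³/well, were plated in phenol red-free RPMI 1640 with 5% charcoal-stripped FCS and allowed to attach overnight. Growth factor (IGF-I, IGF-II or TGF-α, as the line names) was then added together with drug. Cells grew a further 7 days, and viable cells were counted by MTT. IC50 is the mean of at least three experiments.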

Experiment [3] deals with MCF7. Description: Inhibition of MCF-7/adr human breast tumor cell proliferation. Type of experiment: functional, cell-based. In a few lines:
as §1

Experiment [4] has as its system MCF7. The experiment can be described thus: (§2) Inhibition of MCF-7 human breast tumor cell proliferation. Type of experiment: functional, cell-based. In a few lines:
as §1

The test system of experiment [5] is ZR-75-1. Description: Inhibition of ZR-75-1 human breast tumor cell proliferation. Type of experiment: functional, cell-based. In a few lines: as §1
Experiment [6] deals with SK-BR-3. The experiment can be described thus: Inhibition of SBBr3 human breast tumor cell proliferation. In kind it is functional, cell-based. In a few lines: as §1
Experiment [7] has as its system MDA-MB-231. Description: Inhibition of MDA-231 human breast tumor cell proliferation. Type of experiment: functional, cell-based. In a few lines:
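MTT assay, 7-day continuous drug exposure. Cells seeded at 250-300 cells/well in RPMI 1640 with 10% FCS and penicillin/streptomycin, attached over 24 h drug-free at 37 °C/5% CO2. Drug range 1 nM-100 µM from DMSO stocks, final DMSO <0.25%. MTT 400 µg/mL final for 4 h, formazan dissolved in DMSO-glycine, absorbance 550 nm. IC50 is the mean of at least three experiments.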

The test system of experiment [8] is MDA-MB-468. Description: Inhibition of MDA-468 human breast tumor cell proliferation. Type of experiment: functional, cell-based. In a few lines: as §1
Experiment [9] has as its system MCF7. The experiment is described as §2. Type of experiment: functional, cell-based. In a few lines:
as §1
This is another data set of the same source.

The test system of experiment [10] is Cell line. Description: Inhibition of proliferation in NCI panel of 60 human cell lines (Range is 20-80 uM). Type of experiment: functional.
The target in experiment [11] is Receptor tyrosine-protein kinase erbB-2. Description: Inhibition of c-erbB2 receptor.

As to `COc1cc(/C=C(\C#N)c2ccccn2)ccc1O`, the IC50 came out at 6 µM in [1]; 2.3 µM in experiment [2]; 52.8 µM in [3]; 2.7 µM in [4]; 2.6 µM in experiment [5]; 0.5 µM in experiment [6]. Besides, the IC50 in experiment [7] stood at 51 µM; in experiment [8] it was 0.06 µM; in [9], 0.7 µM.

Consider `COC(=O)/C(C#N)=C/c1cc(OC)c(O)c(-c2cc(/C=C(\C#N)C(=O)OC)cc(OC)c2O)c1`, for which halving of growth in experiment [10] (GI50) required 80 µM.

Turning to `N#C/C(=C\c1ccc(Oc2ccccc2)c(I)c1)C(=O)NCCCc1ccccc1`, the 50% growth inhibitory concentration (GI50) in [10] amounted to 80 µM.

In experiment [10], `COc1cc(/C=C(\C#N)C(N)=O)cc(-c2cc(/C=C(\C#N)C(N)=O)cc(OC)c2O)c1O` came in with a concentration for 50% growth inhibition (GI50) of 80 µM.

As for `CCOc1cc(C=C(C#N)C#N)cc(-c2cc(C=C(C#N)C#N)cc(OCC)c2O)c1O`, the GI50 in experiment [10] was determined as 80 µM.

With `COc1cc(/C=C(\C#N)c2ccccn2)cc(-c2cc(/C=C(\C#N)c3ccccn3)cc(OC)c2O)c1O`, growth in experiment [10] was halved (GI50) at 80 µM.

As for `N#C/C(=C\c1ccc(O)cc1)c1ccccn1`, the IC50 in experiment [1] amounted to 36.3 µM; in [2] it was 67.7 µM; in experiment [3] it was 51.2 µM; in experiment [4], 73.8 µM; in experiment [5], 48.5 µM; in experiment [6], 7.8 µM. The IC50 stood at 40.3 µM in experiment [7], 0.45 µM in experiment [8] and 15 µM in experiment [9].

Molecule `COC(=O)c1cc(OC)c(O)c(-c2cc(C(=O)OC)cc(OC)c2O)c1` had a GI50 in experiment [10] of 80 µM.

Molecule `COC1=C2C[C@@H](C)C[C@H](OC)[C@H](O)[C@@H](C)/C=C(\C)[C@H](OC(N)=O)[C@@H](OC)/C=C\C=C(/C)C(=O)NC(=CC1=O)C2=O` [GELDANAMYCIN] registered a 50% growth inhibitory concentration (GI50) in experiment [10] of 0.327 µM.

Regarding `COc1cc(C(C)=O)cc(-c2cc(C(C)=O)cc(OC)c2O)c1O`, in experiment [10], halving of growth (GI50) required 80 µM.

As to `COc1cc(C=O)cc(-c2cc(C=O)cc(OC)c2O)c1O`, halving of growth in experiment [10] (GI50) required 80 µM.

With `N#CC(C#N)=Cc1ccc(Oc2ccccc2)c(I)c1`, it took 80 µM to inhibit growth in experiment [10] by half (GI50).

For the molecule `N#C/C(=C\c1ccc(Oc2ccccc2)c(I)c1)c1ccccn1`, the half-inhibitory concentration (IC50) in experiment [1] was found to be 48.7 µM; in experiment [2] it was 41 µM; in experiment [3] it was 25.2 µM; in experiment [4], 41.8 µM; in [5] it was 24.7 µM; in experiment [6], 6.5 µM. The concentration for half-maximal inhibition (IC50) in [7] was found to be 39.8 µM; in experiment [8], 0.3 µM; in experiment [9] it was 20 µM.

Regarding `COC(=O)/C(C#N)=C/c1ccc(Oc2ccccc2)c(I)c1`, the 50% growth inhibitory concentration (GI50) in [10] is 80 µM.

Turning to `N#C/C(=C\c1ccc(Oc2ccccc2)c(I)c1)C(N)=O`, in experiment [10], growth was halved (GI50) at 80 µM.

Turning to `COc1cc(/C=C(\C#N)C(N)=O)cc(Sc2nc3ccccc3s2)c1O`, half-maximal inhibition in experiment [11] (IC50) was put at 0.35 µM.

Consider `COc1cc(C=C(C#N)C#N)cc(-c2cc(C=C(C#N)C#N)cc(OC)c2O)c1O`, for which growth in experiment [10] was halved (GI50) at 80 µM.

The term IC50 denotes the concentration at which inhibition is half-maximal. Usually GI50 stands for the concentration giving 50% growth inhibition. Higher therefore signals lower sensitivity of the cells.
